# ChEMBL document CHEMBL4819027, “Design, synthesis and biological evaluation of novel 2-(4-(1H-indazol-6-yl)-1H-pyrazol-1-yl)acetamide derivatives as potent VEGFR-2 inhibitors” (Eur J Med Chem, 2021)
# Activity calls are given as the source filed them. No cut-off for these calls is given here.
# Experiments:
# [1] = test system: HGC-27; assay: Induction of apoptosis in human HGC-27 cells assessed as late apoptotic cells level at 1 uM incubated for 24 hrs by propidium iode and annexin V-FITC staining based flow cytometry (reference value: 0.86); format: functional
# Method in brief: (§1)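 HGC-27 cells (1.0 × 10⁶ per 60 mm dish) were treated 24 h with 0.1% DMSO or compound (0.1, 0.5, 1 μM). Cells were stained with Annexin V-FITC in HEPES/NaCl/CaCl₂ binding buffer (pH 7.4) for 15 min at room temperature, then with PI for 10 min. About 10 000 events were acquired by flow cytometry to give viable, early apoptotic, late apoptotic and necrotic fractions.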
# [2] = test system: HGC-27; assay: Induction of apoptosis in human HGC-27 cells assessed as late apoptotic cells level incubated for 24 hrs by propidium iode and annexin V-FITC staining based flow cytometry; format: functional, cell-based; conditions: dose 0.1-1 µM; method in brief: as §1
# [3] = test system: HGC-27; assay: Induction of apoptosis in human HGC-27 cells assessed as total apoptotic cells level at 0.1 uM incubated for 24 hrs by propidium iode and annexin V-FITC staining based flow cytometry; format: functional; method in brief: as §1
# [4] = test system: HGC-27; assay: Induction of apoptosis in human HGC-27 cells assessed as necrotic cells level at 0.1 uM incubated for 24 hrs by propidium iode and annexin V-FITC staining based flow cytometry (reference value: 1.64%); format: functional; method in brief: as §1
# [5] = test system: HUVEC; assay: Antiangiogenic activity against HUVEC cells assessed as reduction in VEGF-induced total branching points at 1 to 10 uM incubated for 12 hrs by matrigel-based assay; format: functional, cell-based; conditions: Homo sapiens, dose 1-10 µM
# Method in brief: (§2)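 HUVECs at 4 × 10⁵ cells/mL seeded on Matrigel that had been polymerized 1 h at 37 °C. Cells were stimulated with 20 ng/mL VEGF and treated with compound (1, 2.5, 5 and 10 μM) or 0.1% DMSO vehicle for 12 h at 37 °C. Tubes were imaged by inverted microscopy. Tube length, surface area and branch points were quantified as pixel area.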
# [6] = test system: HGC-27; assay: Antimigratory activity against human HGC-27 cells assessed as number of migration cells at 1 uM measured after 24 hrs by transwell migration assay (reference value: 320); format: functional
# [7] = test system: HepG2; assay: Antiproliferative activity against human HepG2 cells assessed as cell growth inhibition after 72 hrs by MTT assay; format: functional, cell-based; conditions: HepG2, 72 h
# Method in brief: (§3)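 Log-phase cells were seeded at 5 × 10³ per well and attached 24 h. HT-29 and GES-1 were grown in DMEM-based medium, A549/HepG2/HGC-27 in RPMI-1640, HUVEC in ECM with ECGS; all media had 10% FBS. Cells were exposed to graded compound concentrations for 72 h at 37 °C. MTT (5 mg/mL stock) was added for 4 h, formazan dissolved in DMSO, and A490 read. IC50 was obtained by nonlinear sigmoidal regression; mean ± S.E. of three experiments.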
# [8] = test system: HGC-27; assay: Induction of apoptosis in human HGC-27 cells assessed as viable cells level at 0.5 uM incubated for 24 hrs by propidium iode and annexin V-FITC staining based flow cytometry (reference value: 96.0%); format: functional; method in brief: as §1
# [9] = test system: HGC-27; assay: Induction of apoptosis in human HGC-27 cells assessed as late apoptotic cells level at 0.1 uM incubated for 24 hrs by propidium iode and annexin V-FITC staining based flow cytometry (reference value: 0.86%); format: functional; method in brief: as §1
# [10] = biological target: Vascular endothelial growth factor receptor 2 (Homo sapiens, UniProt P35968); assay: Inhibition of VEGFR2 in human HGC-27 cells assessed as downregulation of VEGFR2 phosphorylation at Tyr1175 at 0.1 to 1 uM after 24 hrs by Westernblot analysis; format: cell-based; conditions: dose 0.1-1 µM
# Chain of Vascular endothelial growth factor receptor 2 (P35968 whole entry): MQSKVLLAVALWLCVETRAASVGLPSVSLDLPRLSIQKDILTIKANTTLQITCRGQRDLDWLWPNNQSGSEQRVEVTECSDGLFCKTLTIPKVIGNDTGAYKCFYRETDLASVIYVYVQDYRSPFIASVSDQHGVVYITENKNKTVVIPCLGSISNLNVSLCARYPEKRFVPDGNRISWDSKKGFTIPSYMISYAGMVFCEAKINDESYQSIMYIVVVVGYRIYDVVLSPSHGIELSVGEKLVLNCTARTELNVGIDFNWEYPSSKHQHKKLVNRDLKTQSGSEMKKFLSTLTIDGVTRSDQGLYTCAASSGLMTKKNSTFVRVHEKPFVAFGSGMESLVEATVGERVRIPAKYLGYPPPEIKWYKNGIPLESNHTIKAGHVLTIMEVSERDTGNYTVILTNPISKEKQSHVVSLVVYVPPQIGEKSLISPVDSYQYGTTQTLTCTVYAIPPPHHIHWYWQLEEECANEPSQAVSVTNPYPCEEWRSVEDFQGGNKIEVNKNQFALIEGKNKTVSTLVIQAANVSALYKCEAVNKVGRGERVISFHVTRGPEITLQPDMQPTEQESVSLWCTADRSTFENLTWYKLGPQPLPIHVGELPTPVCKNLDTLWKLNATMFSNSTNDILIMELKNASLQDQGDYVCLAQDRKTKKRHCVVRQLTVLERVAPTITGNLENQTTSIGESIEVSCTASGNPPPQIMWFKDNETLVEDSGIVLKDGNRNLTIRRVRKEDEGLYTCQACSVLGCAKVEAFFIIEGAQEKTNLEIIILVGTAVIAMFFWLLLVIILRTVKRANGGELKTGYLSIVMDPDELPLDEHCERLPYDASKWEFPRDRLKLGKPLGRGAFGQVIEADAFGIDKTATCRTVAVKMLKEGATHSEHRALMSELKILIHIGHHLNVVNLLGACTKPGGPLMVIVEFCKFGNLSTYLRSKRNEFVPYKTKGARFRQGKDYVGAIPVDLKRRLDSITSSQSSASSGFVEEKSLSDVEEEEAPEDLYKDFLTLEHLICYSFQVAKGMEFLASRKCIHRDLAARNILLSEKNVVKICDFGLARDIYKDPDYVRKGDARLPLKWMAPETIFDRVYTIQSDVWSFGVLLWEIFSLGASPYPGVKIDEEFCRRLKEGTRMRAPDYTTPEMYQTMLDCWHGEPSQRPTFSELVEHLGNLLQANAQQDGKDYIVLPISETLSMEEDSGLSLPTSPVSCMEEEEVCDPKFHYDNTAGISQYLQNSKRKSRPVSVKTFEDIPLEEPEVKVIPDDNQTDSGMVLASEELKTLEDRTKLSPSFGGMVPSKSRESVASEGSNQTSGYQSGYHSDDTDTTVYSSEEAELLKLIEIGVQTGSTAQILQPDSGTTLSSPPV
# Method in brief: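 HGC-27 cells (1.0 × 10⁶ per 60 mm dish) were treated 24 h with 0.1% DMSO or compound (0.1, 0.5, 1 μM). RIPA lysates with phosphatase inhibitor were quantified by BCA and resolved on 8–12% SDS-PAGE onto nitrocellulose. Blots were probed for p-VEGFR-2 (Tyr1175), p-PI3K (Tyr607), p-AKT (Thr308) and p-mTOR (Ser2448), with ECL detection and densitometry; mean ± SEM.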
# [11] = test system: HUVEC; assay: Antiangiogenic activity against HUVEC cells assessed as reduction in VEGF-induced tube formation tube formation incubated for 12 hrs by matrigel-based assay; format: functional, cell-based; conditions: Homo sapiens; method in brief: as §2
# [12] = test system: HGC-27; assay: Induction of apoptosis in human HGC-27 cells assessed as early apoptotic cells level at 1 uM incubated for 24 hrs by propidium iode and annexin V-FITC staining based flow cytometry (reference value: 1.48%); format: functional; method in brief: as §1
# [13] = test system: HUVEC; assay: Antiangiogenic activity against HUVEC cells assessed as reduction in VEGF-induced tube length at 1 to 10 uM incubated for 12 hrs by matrigel-based assay; format: functional, cell-based; conditions: Homo sapiens, dose 1-10 µM; method in brief: as §2
# [14] = test system: HUVEC; assay: Cytotoxicity against HUVEC cells at 1 to 5 uM after 72 hrs by MTT assay; format: cell-based; conditions: human, dose 1-5 µM
# Method in brief: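 HUVECs grown in ECM with 1% ECGS and 10% FBS were seeded at 5 × 10³ per well and attached 24 h. Cells were exposed to compound at 1, 2.5 and 5 μM for 72 h at 37 °C. Viability was read by MTT: 4 h incubation, DMSO solubilization, absorbance at 490 nm.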
# [15] = test system: GES1; assay: Cytotoxicity against human GES-1 cells assessed as inhibition of cell growth incubated for 72 hrs by MTT assay; format: cell-based; conditions: GES1, 72 h; method in brief: as §3
smiles,measurement,setting,value
CC(=O)Nc1n[nH]c2cc(-c3cnn(CC(=O)Nc4ccc(C)c(C(F)(F)F)c4)c3)ccc12,Activity,[1],17%
same,Activity,[2],Dose-Dependent Effect
same,Activity,[3],7.42%
same,Activity,[4],2.12%
same,Activity,[5],Active
same,Activity,[6],22
same,IC50,[7],15 µM
same,Activity,[8],69.7%
same,Activity,[9],2.67%
same,inhibition,[10],Active
same,inhibition,[11],Dose-Dependent Effect
same,Activity,[12],11.8%
same,Activity,[13],Active
same,Activity,[14],Non-Toxic
same,IC50,[15],187 µM
